Assay results taken from the M2OR odorant receptor database.

target: T1, OR1A1 (Homo sapiens) (UniProt Q9P1Q5); details: stereoisomer not certain
T1 sequence (whole entry): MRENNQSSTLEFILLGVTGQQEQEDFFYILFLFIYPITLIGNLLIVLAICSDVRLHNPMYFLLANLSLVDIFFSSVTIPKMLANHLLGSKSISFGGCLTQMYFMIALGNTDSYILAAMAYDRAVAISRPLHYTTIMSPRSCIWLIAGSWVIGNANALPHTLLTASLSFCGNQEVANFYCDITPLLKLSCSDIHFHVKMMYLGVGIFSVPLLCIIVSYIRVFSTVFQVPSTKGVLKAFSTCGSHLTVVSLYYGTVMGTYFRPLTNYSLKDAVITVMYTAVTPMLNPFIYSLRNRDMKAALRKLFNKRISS
In short: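 Transient luciferase assays in mammalian cell lines were common, though methods varied by source. The values come from published papers and their supplementary material, with extra details from the original authors when needed. Responsive refers to a measured signal the original authors judged statistically different from baseline, and non-responsive (inactive) to the remainder.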

Odorant receptor agonist call, inactive:
CCC=CCCC=O
O=C(O)C=Cc1ccc(O)cc1
CSC
CC(=O)Oc1ccccc1
CCCCC(=O)C(C)=O
CC=CC(=O)C1=C(C)C=CCC1(C)C
CCCCCCCC=CC=CC=O
CC(=O)C(C)C(C)=O
CCc1cnccn1
CCCCCOC(=O)CCCCC
CCCC(C)C=O (configuration not stated)
C=C(C)c1ccc(C)cc1
OCCc1ccccc1
CCC=CCCOC(C)=O
CC=O
CSCCC=O
O=C(O)CCc1ccccc1
C=C(C)C1CC=C(C)C(OC(C)=O)C1 (configuration not stated)
CCCCCCCC(=O)[O-].[H+]
COc1nccnc1C(C)C
CC(C)CCCCCCCCCCC=O
CC1=CCC(C(C)(C)S)CC1 (configuration not stated)
COCCC(C)(C)S
CCCSSSC
CCCCC(C)CCC(=O)O (configuration not stated)
CC(=O)CC(C)(C)S
CC(C)(S)CCOC=O
CC12CCC(CC1=O)C2(C)C (configuration not stated)
COc1ccccc1
CCC=CCC=O
C=CC(C)=CCC=C(C)CCC=C(C)C
CCCCCCOC(C)=O

Odorant receptor agonist call, active:
CCC=CCCCCCC=O
CCCCCC1CCC(=O)O1 (configuration not stated)
COC(=O)Cc1ccccc1C
C=C(C)C1CCC(C)C(=O)C1 (configuration not stated)
O=C(c1ccccc1)c1ccccc1
